Experimental data taken from ChEMBL document CHEMBL1122968, “Myocardial imaging agents: synthesis, characterization, and evaluation of (Z)- and (Z,E)-18-[82Br]bromo-5-tellura-17-octadecenoic acids” (J Med Chem, 1985).

Tests used:
[1] = system: Rattus norvegicus; assay: Radioactivity was determined in blood tissues of female fischer 344 rats by intravenous administration after 1 hour; type: ADME, organism-based; details: in vivo
Summary of the method: (§1)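 Female Fischer 344 rats, 10–12 weeks, 170–200 g, fed ad libitum. The 82Br-labeled fatty acid was taken up in 0.5 mL absolute ethanol and added dropwise to stirred 6% bovine serum albumin at ~40 °C (final ethanol 10%), then 0.22-μm filtered. Dosing was a lateral tail vein injection under ether anesthesia. Rats were killed by cervical fracture at the stated time and blood was taken by cardiac puncture.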

[2] = system: Rattus norvegicus; assay: Radioactivity was determined in heart tissues of female fischer 344 rats by intravenous administration after 5 minutes; type: ADME, organism-based; details: in vivo; summary of the method: as §1
[3] = system: Rattus norvegicus; assay: Radioactivity was determined in blood tissues of female fischer 344 rats by intravenous administration after 1 day; type: ADME, organism-based; details: in vivo, 24 h; summary of the method: as §1
[4] = system: Rattus norvegicus; assay: Radioactivity was determined in blood tissues of female fischer 344 rats by intravenous administration after 30 minutes; type: ADME, organism-based; details: in vivo, 0.5 h; summary of the method: as §1
[5] = system: Rattus norvegicus; assay: Radioactivity was determined in blood tissues of female fischer 344 rats by intravenous administration after 5 minutes; type: ADME, organism-based; details: in vivo; summary of the method: as §1
[6] = system: Rattus norvegicus; assay: Radioactivity was determined in heart tissues of female fischer 344 rats by intravenous administration after 1 day; type: ADME, organism-based; details: in vivo, 24 h; summary of the method: as §1
[7] = system: Rattus norvegicus; assay: Radioactivity was determined in heart tissues of female fischer 344 rats by intravenous administration after 1 hour; type: ADME, organism-based; details: in vivo; summary of the method: as §1
[8] = system: Rattus norvegicus; assay: Radioactivity was determined in heart tissues of female fischer 344 rats by intravenous administration after 30 minutes; type: ADME, organism-based; details: in vivo, 0.5 h; summary of the method: as §1
[9] = system: Rattus norvegicus; assay: Radioactivity was determined in kidneys of female fischer 344 rats by intravenous administration after 30 minutes; type: ADME, organism-based, Kidney; details: in vivo, 0.5 h; summary of the method: as §1
[10] = system: Rattus norvegicus; assay: Radioactivity was determined in kidneys of female fischer 344 rats by intravenous administration after 5 minutes; type: ADME, organism-based, Kidney; details: in vivo; summary of the method: as §1
[11] = system: Rattus norvegicus; assay: Radioactivity was determined in liver tissues of female fischer 344 rats by intravenous administration after 1 day; type: ADME, organism-based; details: in vivo, 24 h; summary of the method: as §1
[12] = system: Rattus norvegicus; assay: Radioactivity was determined in liver tissues of female fischer 344 rats by intravenous administration after 1 hour; type: ADME, organism-based; details: in vivo; summary of the method: as §1
[13] = system: Rattus norvegicus; assay: Radioactivity was determined in liver tissues of female fischer 344 rats by intravenous administration after 30 minutes; type: ADME, organism-based; details: in vivo, 0.5 h; summary of the method: as §1
[14] = system: Rattus norvegicus; assay: Radioactivity was determined in liver tissues of female fischer 344 rats by intravenous administration after 5 minutes; type: ADME, organism-based; details: in vivo; summary of the method: as §1
[15] = system: Rattus norvegicus; assay: Radioactivity was determined in lung tissues of female fischer 344 rats by intravenous administration after 1 day; type: ADME, organism-based; details: in vivo, 24 h; summary of the method: as §1
[16] = system: Rattus norvegicus; assay: Radioactivity was determined in lung tissues of female fischer 344 rats by intravenous administration after 1 hour; type: ADME, organism-based; details: in vivo; summary of the method: as §1
[17] = system: Rattus norvegicus; assay: Radioactivity was determined in lung tissues of female fischer 344 rats by intravenous administration after 30 minutes; type: ADME, organism-based; details: in vivo, 0.5 h; summary of the method: as §1
[18] = system: Rattus norvegicus; assay: Radioactivity was determined in lung tissues of female fischer 344 rats by intravenous administration after 5 minutes; type: ADME, organism-based; details: in vivo; summary of the method: as §1
[19] = system: Rattus norvegicus; assay: Radioactivity was determined in blood tissues of female fischer 344 rats by intravenous administration after 2 hours; type: ADME, organism-based; details: in vivo; summary of the method: as §1
[20] = system: Rattus norvegicus; assay: Radioactivity was determined in heart tissues of female fischer 344 rats by intravenous administration after 2 hours; type: ADME, organism-based; details: in vivo; summary of the method: as §1
[21] = system: Rattus norvegicus; assay: Radioactivity was determined in liver tissues of female fischer 344 rats by intravenous administration after 2 hours; type: ADME, organism-based; details: in vivo; summary of the method: as §1
[22] = system: Rattus norvegicus; assay: Radioactivity was determined in thyroid of female fischer 344 rats by intravenous administration after 1 hour; type: ADME, organism-based, Thyroid gland; details: in vivo; summary of the method: as §1
[23] = system: Rattus norvegicus; assay: Radioactivity was determined in thyroid of female fischer 344 rats by intravenous administration after 2 hours; type: ADME, organism-based, Thyroid gland; details: in vivo; summary of the method: as §1
[24] = system: Rattus norvegicus; assay: Radioactivity was determined in thyroid of female fischer 344 rats by intravenous administration after 30 minutes; type: ADME, organism-based, Thyroid gland; details: in vivo, 0.5 h; summary of the method: as §1
[25] = system: Rattus norvegicus; assay: Radioactivity was determined in thyroid of female fischer 344 rats by intravenous administration after 5 minutes; type: ADME, organism-based, Thyroid gland; details: in vivo; summary of the method: as §1
[26] = system: Rattus norvegicus; assay: Radioactivity was determined in lung tissues of female fischer 344 rats by intravenous administration after 2 hours; type: ADME, organism-based; details: in vivo; summary of the method: as §1

Compound | Dose/g [1] [%] | Dose/g [2] [%] | Dose/g [4] [%] | Dose/g [5] [%] | Dose/g [7] [%] | Dose/g [8] [%] | Dose/g [9] [%] | Dose/g [10] [%] | Dose/g [12] [%] | Dose/g [13] [%] | Dose/g [14] [%] | Dose/g [16] [%] | Dose/g [17] [%] | Dose/g [18] [%] | also measured
O=C(O)CCC[Te]CCCCCCCCCCC/C=C/I | 0.19 | 3.99 |  |  |  |  |  |  |  |  |  |  |  |  | 
O=C(O)CCC[Te]CCCCCCCCCCC/C=C/Br (stereo in doubt; form 2) | 0.39 | 3.28 | 0.34 | 0.18 | 3.47 | 3.79 | 2.15 | 2.31 | 6.04 | 6.79 | 6.87 | 1.88 | 2.08 | 1.91 | Dose/g [3]: 0.88%; Dose/g [6]: 2.6%; Dose/g [11]: 3.15%; Dose/g [15]: 1.48%
O=C(O)CCC[Te]CCCCCCCCCCC/C=C/Br (stereo in doubt; form 1) | 0.43 | 2.77 | 0.61 | 0.13 | 3.01 | 2.51 | 1.49 | 1.62 | 5.47 | 6.13 | 7.33 | 1.61 | 1.53 | 1.26 | Dose/g [19]: 0.46%; Dose/g [20]: 2.56%; Dose/g [21]: 5%; Dose/g [22]: 9.26%; Dose/g [23]: 9.52%; Dose/g [24]: 10.86%; Dose/g [25]: 7.56%; Dose/g [26]: 1.49%
